Screens deposited in PubChem by Broad Institute.
E-sel inducer – induces E-selectin expression in human endothelial cells; 260,000 compounds, 0.37% hits; activation, % at 7.58 µM; HUVEC E-selectin immunofluorescence imaging; normalized: neutral wells 0, TNF-alpha wells 100; P16581;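 active = mean E-selectin-positive cell signal at least 10% of the positive control, reached in at least 60% of replicates, without over 20% cell loss; inconclusive = no rule given, readout overlaps actives, possibly toxicity-flagged; inactive = the rest, including those meeting only one limit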
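Read-out: % PE-positive cells | Test system: HUVEC | Doses: One compound dose added by pin transfer | Buffer or medium: EGM-2 over gelatin coat | Signal: Immunofluorescence imaging | Benchmarks: TNF-alpha, DMSO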
SIRT5 block – inhibitors of human sirtuin-5 desuccinylase | 330,000 compounds, 1.1% hits | inhibition, % at 15 µM | AID 652115 | Purified SirT5, succinyl-peptide AMC, trypsin-coupled fluorescence | Q9NXA8; in the data active = inhibition above about 15%; inconclusive = no clear call, values can overlap the other calls
Target sequence (Q9NXA8 whole entry, looked up): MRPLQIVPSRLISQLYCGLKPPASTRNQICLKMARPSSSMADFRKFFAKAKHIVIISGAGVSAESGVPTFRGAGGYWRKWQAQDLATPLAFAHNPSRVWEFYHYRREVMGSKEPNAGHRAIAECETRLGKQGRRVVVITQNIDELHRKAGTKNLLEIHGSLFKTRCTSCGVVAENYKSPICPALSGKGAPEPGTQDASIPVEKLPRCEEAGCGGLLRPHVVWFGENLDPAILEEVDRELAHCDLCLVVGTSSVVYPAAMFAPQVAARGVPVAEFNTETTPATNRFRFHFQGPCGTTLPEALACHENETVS
DENV2 CPE rescue – inhibitors of DENV2 cytopathic effect; DENV2-infected cells, cytopathic effect rescue, plate reader; CPE inhibition, % at 9.99 µM; 350,000 compounds, 1.7% hits; in the data active = CPE inhibition above about 20%, passing the limit was not always enough; inconclusive = no clear call, values can overlap the other calls; tested in BHK-21 cells
Large screens that a line does not name were inactive; ! = a repeat was not active. Sampled rows, rich in hits. Any-hit rate of the full collection: about 2.8%.

CN(C)CCN1CCN(C2CN(Cc3cn(Cc4cccc(Cl)c4)nn3)S(=O)(=O)C2)CC1 (stereo unspecified)	SIRT5 block 19
COc1ccc2c3c(n(C)c2c1)[C@H](CO)N(C(=O)Nc1ccccc1F)CC31CCN(C(=O)c2ccccc2)CC1	none (no result: SIRT5 block)
Cc1ccc(S(=O)(=O)Nc2ccc3c(c2)C(=O)N([C@@H](C)CO)C[C@@H](C)[C@@H](CN(C)Cc2ccc(Cl)c(Cl)c2)OCCCC[C@@H](C)O3)cc1	SIRT5 block 17.4 (no result: E-sel inducer)
CO[C@@H]1CN(C)C(=O)c2cc(NC(=O)CC(F)(F)F)ccc2OC[C@H](C)NC[C@@H]1C	none
CCS(=O)(=O)N1CCCCN2[C@H](CO)[C@H](c3ccc(-c4ccccc4)cc3)[C@H]2C1	none
O=C(N[C@@H]1CC[C@@H](CCNC(=O)C2CCC2)O[C@H]1CO)c1ccccn1	none
COc1ccc2c3c([nH]c2c1)[C@@H](CO)N(C(=O)C1CC1)CC31CCN(C)CC1	none
CNC[C@H]1Oc2ccc(NC(=O)NC(C)C)cc2CC(=O)N([C@H](C)CO)C[C@H]1C	none (no result: E-sel inducer)
CO[C@@H]1CN(C)C(=O)c2ccc(NC(=O)C3CC3)cc2OC[C@@H](C)N(C)C[C@H]1C	none (no result: SIRT5 block)
COc1ccc2c3c(n(C)c2c1)[C@@H](CO)N(C(=O)Nc1ccc(F)cc1)CC31CCN(S(=O)(=O)c2cccs2)CC1	none
COc1cccc(NC(=O)N2C[C@H](O)COC[C@H]3O[C@@H](CC(=O)NCc4ccccc4F)CC[C@@H]32)c1	none
O=C(C[C@H]1CC[C@@H]2[C@H](COC[C@@H](O)CN2Cc2nccs2)O1)NCc1ccc(F)cc1	none
CC(=O)Nc1ccc(C(=O)CCl)cc1	DENV2 CPE rescue 26.9 (no result: E-sel inducer, SIRT5 block)
C=CC[C@]1(C(=O)N(C)C)N=C(c2ccc(OCCCO)cc2)O[C@H]1c1ccccc1	none (no result: E-sel inducer)
CN(C)C(=O)C[C@H]1CC[C@H](NC(=O)C2CCOCC2)[C@@H](CO)O1	none
COc1ccc(S(=O)(=O)N2CCCc3nc(C)c(C)cc32)cc1	none (no result: SIRT5 block)
C[C@H](CO)N1C[C@H](C)[C@@H](CN(C)CC2CCCCC2)Oc2ccc(NC(=O)Cn3cnnn3)cc2C1=O	SIRT5 block 15!, DENV2 CPE rescue inconclusive
O=S(=O)(c1ccc(F)cc1)N1CCCCN2[C@@H](CO)[C@@H](c3ccc(C#CC4CC4)cc3)[C@@H]2C1	none (no result: SIRT5 block)
Cn1cc(CN2CCCC(CNS(=O)(=O)c3cccc4cccnc34)C2)cn1 (stereo unspecified)	none
CCOC(CNc1cc(C)nc2c(-c3ccccc3OC)c(C)nn12)OCC	none
CO[C@@H]1CN(C)C(=O)c2ccc(NC(=O)NC(C)C)cc2OC[C@@H](C)N(Cc2ccccc2)C[C@@H]1C	SIRT5 block 18
O=C(COC(=O)c1ccc(-c2ccc([N+](=O)[O-])cc2)o1)NC(=O)NC1CCCCC1	none
Cc1ccccc1NC(=O)c1c(C)nc(SCC(=O)OCc2ccccc2)c(C#N)c1-c1ccc(F)cc1	DENV2 CPE rescue 20 (no result: E-sel inducer, SIRT5 block)
O=C(NC[C@H]1CC[C@H]2[C@H](CN2Cc2cccc(Cl)c2)O1)C1CCOCC1	DENV2 CPE rescue 58 (no result: E-sel inducer)
CCOC(=O)c1cc2ccc3ccccc3c2oc1=O	SIRT5 block 24 (no result: E-sel inducer)
CN1C[C@@H]2[C@H](c3ccccc31)[C@@H](CO)N2Cc1ccccc1	DENV2 CPE rescue 44
CN(C)CCN(Cc1ccccc1)C(c1ccnc2ccccc12)c1nnnn1-c1ccc2c(c1)OCCO2 (stereo unspecified)	none
COc1ccccc1NC(=O)N[C@@H]1CC[C@@H](CCNC(=O)Cc2ccccn2)O[C@@H]1CO	none
Cc1ccc(-c2nc3ccccc3n2C(C(=O)NC(C)(C)C)C2CC2)cc1 (stereo unspecified)	DENV2 CPE rescue 31 (no result: SIRT5 block)
Cc1cc(C)nc(NC(=O)c2ccc([N+](=O)[O-])o2)n1	DENV2 CPE rescue 93 (no result: E-sel inducer)
CN1c2ccc(C#Cc3cccnc3)cc2[C@H]2[C@H](CCN2S(=O)(=O)c2ccc(F)cc2)[C@H]1CO	none (no result: SIRT5 block)
COc1cccc(C(=O)CC(=O)C(=O)Nc2cccc([N+](=O)[O-])c2C)c1	none
O=C(C[C@@H]1C[C@@H]2c3cc(NC(=O)Cc4ccncc4)ccc3O[C@@H]2[C@H](CO)O1)NCc1cccnc1	DENV2 CPE rescue inconclusive
CCCc1cn([C@H]2C[C@@H]3O[C@@H](CO)CC[C@@H]3O[C@@H]2CCc2ccc(-c3cccc(OC)c3)cc2)nn1	none (no result: E-sel inducer)
C[C@@H]1CCCCO[C@H](CN(C)C(=O)Cc2ccccc2)[C@@H](C)CN([C@@H](C)CO)C(=O)c2cc(NS(=O)(=O)c3cccs3)ccc2O1	none
CCOC(=O)C1=C(C)NC(=O)NC1c1ccc(N(CC)CC)cc1 (stereo unspecified)	none
O=C(c1ccccc1)N1C[C@H]2[C@@H](c3ccccc31)[C@H](CO)N2C(=O)c1ccccn1	DENV2 CPE rescue 25
C[C@H](CO)N1C[C@H](C)[C@H](CN(C)Cc2ccc(Cl)c(Cl)c2)Oc2c(NS(C)(=O)=O)cccc2C1=O	none
O=C(CNC(=O)c1cccs1)NCC(=O)OCc1ccccc1Cl	none (no result: E-sel inducer)
O=C(NCc1cc([N+](=O)[O-])ccc1O)c1cc(-c2ccncc2)nc2ccccc12	none
C[C@@H]1CCCCO[C@H](CN(C)C(=O)Nc2ccc(C(F)(F)F)cc2)[C@@H](C)CN([C@@H](C)CO)C(=O)c2cc(NC(=O)c3ccncc3)ccc2O1	none
CCCN1Cc2cccc(C(=O)Nc3ccc4c(c3)OCCO4)c2C1=O	DENV2 CPE rescue 93.6 (no result: SIRT5 block)
N/C(=N\OC(=O)Nc1ccccc1)c1cccc(C(F)(F)F)c1	none (no result: E-sel inducer)
O=C1COc2cc(ccc2[N+](=O)[O-])Oc2ccc(cc2Cl)C(=O)CCCCO1	SIRT5 block 18
Cc1ccc(S(=O)(=O)N[C@@H]2CC[C@@H](CCNC(=O)c3ccccc3F)O[C@@H]2CO)cc1	none
CN(C)C(=O)c1ccc(-c2ccc(C3[C@@H]4CN(C(=O)C5CCOCC5)C[C@H]3N4)cc2)cc1 (stereo partly specified)	none
COc1ccc(S(=O)(=O)Nc2cccc3c2O[C@H](CN(C)C(=O)Nc2c(C)noc2C)[C@@H](C)CN([C@H](C)CO)C3=O)cc1	E-sel inducer 41!
O=C(CSc1nnc(-c2ccncc2)o1)Nc1cc(Cl)ccc1C(=O)O	DENV2 CPE rescue 39 (no result: SIRT5 block)
O=C(C[C@H]1CC[C@H]2[C@@H](COC[C@@H](O)CN2Cc2cccc(Cl)c2)O1)N1CCCCC1	SIRT5 block 19
COc1ccc(NC(=O)N2[C@@H]3CNC[C@H]2C3c2ccc(-c3cccc(OC)c3)cc2)cc1 (stereo partly specified)	none
